Measured values taken from ChEMBL document CHEMBL1157059, “Eremophilane-type sesquiterpenes from the fungus Xylaria sp. BCC 21097” (J Nat Prod, 2010).
≈ marks a conversion by molar mass, not a printed value.

Columns and labels:
Vero = test: Cytotoxicity against african green monkey Vero cells by green fluorescent protein microplate assay; assay type: cell-based; settings: Chlorocebus sabaeus
Outline: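 Vero cells (African green monkey kidney […]) tested in the green fluorescent protein microplate assay (GFPMA), the same format the paper used for Mycobacterium tuberculosis H37Ra.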

MCF7 = test: Cytotoxicity against human MCF7 cells after 45 hrs by resazurin microplate assay; assay type: functional, cell-based; settings: MCF7, 45 h
Outline: (§1)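 Human cancer cell panel in the resazurin microplate assay: KB (oral epidermoid carcinoma), MCF-7 (breast cancer) and NCI-H187 (small-cell lung cancer).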

[1] = system: Mycobacterium tuberculosis; test: Antituberculosis activity against Mycobacterium tuberculosis H37Ra by green fluorescent protein microplate assay; assay type: functional
Plasmodium falciparum = test: Antimalarial activity against Plasmodium falciparum K1 after 18 hrs by [G-3H]hypoxanthine uptake assay; assay type: functional, organism-based; settings: K1, 18 h
Outline: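 Plasmodium falciparum K1, a multidrug-resistant strain, tested by the microculture radioisotope technique.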

Candida albicans = test: Antifungal activity against Candida albicans after 45 hrs by resazurin microplate assay; assay type: functional, organism-based
KB = test: Cytotoxicity against human KB cells after 45 hrs by resazurin microplate assay; assay type: functional, cell-based; outline: as §1
NCI-H187 = test: Cytotoxicity against human NCI-H187 cells after 45 hrs by resazurin microplate assay; assay type: functional, cell-based; settings: NCI-H187, 45 h; outline: as §1

Q: Which IC50 (Vero) does the source give for `C=C1C(=O)O[C@@H]2C[C@]34O[C@H]3CC[C@H](C)[C@@]4(C)C[C@]12O` here?
A: 9.4 µM

Q: What about the IC50 (MCF7) of the same compound?
A: 10 µM

Q: What about the MIC [1] of the same compound?
A: 47 µM (≈ 12.4 µg/mL)

Q: What about the IC50 (Plasmodium falciparum) of the same compound?
A: 13 µM

Q: What about the IC50 (Candida albicans) of the same compound?
A: 7.8 µM

Q: What about the IC50 (KB) of the same compound?
A: 10 µM

Q: And the IC50 (NCI-H187)?
A: 5.8 µM

Q: For `C[C@H]1CC[C@@H]2O[C@@]23C[C@H]2OC(=O)C(CO)=C2C[C@]13C`, which IC50 (Vero) is on record?
A: > 189 µM

Q: What about the IC50 (MCF7) of the same compound?
A: > 189 µM

Q: What about the MIC [1] of the same compound?
A: > 189 µM

Q: And the IC50 (Plasmodium falciparum)?
A: > 38 µM

Q: And the IC50 (Candida albicans)?
A: > 189 µM

Q: What about the IC50 (KB) of the same compound?
A: > 189 µM

Q: And the IC50 (NCI-H187)?
A: > 189 µM

Q: For `C=C1C(=O)O[C@@H]2C[C@]3(O)[C@H](OC)CC[C@H](C)[C@@]3(C)C[C@]12O`, which IC50 (Vero) is on record?
A: 3.9 µM

Q: What about the IC50 (MCF7) of the same compound?
A: 15 µM

Q: What about the MIC [1] of the same compound?
A: 42 µM (≈ 12.4 µg/mL)

Q: What about the IC50 (Plasmodium falciparum) of the same compound?
A: 8.1 µM

Q: And the IC50 (Candida albicans)?
A: > 169 µM

Q: And the IC50 (KB)?
A: 21 µM

Q: And the IC50 (NCI-H187)?
A: 3.8 µM

Q: Which IC50 (Vero) does the source give for `CC1=C2C[C@]3(C)[C@@H](C)CC[C@@H](O)[C@@]3(O)C[C@H]2OC1=O` [MAIRETOLIDE F] here?
A: > 188 µM

Q: And the IC50 (MCF7)?
A: > 188 µM

Q: What about the MIC [1] of the same compound?
A: > 188 µM

Q: And the IC50 (Plasmodium falciparum)?
A: > 38 µM

Q: And the IC50 (Candida albicans)?
A: > 188 µM

Q: And the IC50 (KB)?
A: > 188 µM

Q: What about the IC50 (NCI-H187) of the same compound?
A: > 188 µM

Q: What does the source list for `C=C1C(=O)O[C@@H]2C[C@]3(O)[C@H](O)CC[C@H](C)[C@@]3(C)C[C@]12O`?
A: IC50 (Vero): 8.5 µM; IC50 (MCF7): 15 µM; MIC [1]: > 177 µM; IC50 (Plasmodium falciparum): > 35 µM; IC50 (Candida albicans): > 177 µM; IC50 (KB): 5 µM; IC50 (NCI-H187): 7.2 µM
